Source: PubChem (several laboratories)
Shown are actives, neighbours in structure and some others; about 1.9% of the full set was active somewhere.
proCasp3 act – activators of human procaspase-3 | actives 0.11% (n = 330,000) | P42574 | AID 463141 | recombinant procaspase-3 D3A, Ac-DEVD-pNA absorbance 405 nm | activation, % at 8.5 µM;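 active = activation above the mean of all tested compounds plus 3 SD, cut at about 21% in these data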;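 note: 0% = DMSO alone and 100% = DMSO wells spiked with extra 5 µM PC-3 D3A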
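Compound: 8.5 µM single point, 0.8% DMSO / Material: Autoprocessing-dead procaspase-3 D3A mutant enzyme / Timing: 1 h preincubation plus 2 h reaction at 25 °C / Medium: Zinc-free HEPES/NaCl buffer with 0.01% Triton X-100 at pH 7.4 / Technique: 405 nm absorbance of p-nitroaniline, reads at 0 and 120 min / Repeats: one well per compound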
proCasp7 act – counter-screen for procaspase-3 activators: activators of human procaspase-7; P55210; recombinant procaspase-7, Ac-DEVD-pNA absorbance 405 nm; D23A/D198A/D206A triple mutant, cannot self-cleave; scale: DMSO 0, 5 µM enzyme 100; activation, % at 8.5 µM; actives 0.093% (n = 330,000); AID 463210;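 active = percent activation above the screen-wide mean plus 3 SD, cut at about 25% in these data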
Target sequence (P55210 whole entry D23A/D198A/D206A): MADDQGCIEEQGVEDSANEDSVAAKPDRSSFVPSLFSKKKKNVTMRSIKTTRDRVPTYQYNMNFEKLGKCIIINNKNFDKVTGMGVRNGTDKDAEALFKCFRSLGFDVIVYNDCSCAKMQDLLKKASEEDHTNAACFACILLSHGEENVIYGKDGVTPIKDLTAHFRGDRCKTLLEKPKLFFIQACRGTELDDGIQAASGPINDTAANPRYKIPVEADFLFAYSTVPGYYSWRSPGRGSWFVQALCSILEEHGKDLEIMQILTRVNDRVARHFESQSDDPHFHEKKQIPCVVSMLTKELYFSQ
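buffer or medium = Zinc-free HEPES/NaCl buffer, pH 7.4 | material = Procaspase-7 triple mutant (PC-7 D3A) | input = 2 µM procaspase-7 mutant as dispensed | signal = Epi-absorbance of released pNA at 405 nm, two timepoints | timing = 1 h preincubation, 2 h reaction | replicates = singlicate compound testing | evaluation = % activation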
PHOSPHO1 block – PHOSPHO1 (human) inhibition; recombinant PHOSPHO1, absorbance phosphatase assay; inhibition, % at 13.3 µM; actives 1.1% (n = 290,000); AID 1565; Q8TCT1; in the data active = inhibition above about 60%
Target sequence (Q8TCT1 whole entry, looked up): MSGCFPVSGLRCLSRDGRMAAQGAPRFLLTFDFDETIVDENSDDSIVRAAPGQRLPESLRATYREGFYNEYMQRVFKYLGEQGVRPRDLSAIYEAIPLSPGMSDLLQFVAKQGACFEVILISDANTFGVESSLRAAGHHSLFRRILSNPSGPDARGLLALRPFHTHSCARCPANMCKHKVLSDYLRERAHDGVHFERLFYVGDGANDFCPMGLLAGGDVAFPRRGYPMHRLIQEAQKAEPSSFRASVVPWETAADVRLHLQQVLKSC
IDE act – boosts human insulin-degrading enzyme activity in HEK cells. FAbeta-B cleavage, fluorescence polarization; 0% vehicle, 100% cell-free pure enzyme wells. actives 0.073% (n = 340,000). AID 493087. activation, % at 5.96 µM;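 active = activation above the mean of all tested compounds plus 3 SD, set per screening campaign, cut at about 17% in these data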
UBC13 inh – inhibitors of human UBC13 polyubiquitin chain formation; inhibition, % at 20 µM; TR-FRET; actives 0.47% (n = 330,000); P61088; in the data active = inhibition above about 45%, passing the limit was not always enough
IDE cell inh – inhibitors of human insulin-degrading enzyme in cells; inhibition, % at 5.59 µM; HEK cells, FAbetaB cleavage, fluorescence polarization; actives 0.41% (n = 320,000); P14735;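 active = percent inhibition above the average of all tested compounds plus 3 SD, set per screening campaign, cut at about 16% in these data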;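 note: IDE supplied by intact live HEK cells; FP after avidin binding of uncleaved biotin substrate so inhibition keeps polarization high; 0% = DMSO wells and 100% = 60 µM reference IDE inhibitor Ii1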
IDE cell inh cf – cellular human IDE inhibition, confirmation | shares compounds with IDE cell inh | HEK cells, FAbetaB cleavage, fluorescence polarization | inhibition, % at 5.59 µM | actives 51% (n = 1,200) | AID 435028;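 active = mean inhibition across triplicate wells above the cutoff set by the earlier primary insulin-degrading enzyme screen, cut at about 16% in these data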;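 note: 0% = DMSO wells and 100% = 60 µM reference IDE inhibitor Ii1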
HEK293 tox – counter-screen for IDE inhibitors: cytotoxicity in HEK cells | shares compounds with IDE cell inh | HEK293 cytotoxicity, ATP luminescence | inhibition, % at 5.59 µM | AID 449730 | actives 28% (n = 1,200); in the data active = inhibition above about 22%;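 note: 0% = vehicle wells and 100% = reference cytotoxic drug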
IDE FP artifact – fluorescent artifact in IDE inhibitor FP assay; FP counterscreen for fluorescent artifacts, IDE probe project; shares compounds with IDE cell inh; IC50, µM; 30 tested, under 10 active; call rule not given here
Numbers without * were called inactive.

`O=C(Cc1ccc([N+](=O)[O-])cc1)OCc1c(F)cccc1Cl` gave proCasp3 act 4, proCasp7 act 2, PHOSPHO1 block 14, IDE act 2, UBC13 inh -9 and IDE cell inh 5.
Screening O=c1onc(-c2ccccc2)c2ccccc12 returned proCasp3 act -2, proCasp7 act 2, IDE act 9, UBC13 inh 0, IDE cell inh 16*, IDE cell inh cf 7 and HEK293 tox 3.
`COc1cccc(N2CCN(c3ncnc4c3[nH]c3ccc(F)cc34)CC2C)c1` (stereo unspecified) gave proCasp3 act -4, proCasp7 act -1, PHOSPHO1 block 28, IDE act -12, UBC13 inh 8, IDE cell inh 38*, IDE cell inh cf 28* and HEK293 tox 122*.
CC(C)[C@H](NC(=O)c1ccccc1F)C(=O)OCCN1C(=O)c2ccccc2C1=O was read as proCasp3 act 1, proCasp7 act 3, IDE act 2, UBC13 inh 1 and IDE cell inh 7.
`CCC(=O)N1CCN(c2nc(-c3ccc(Cl)cc3)cs2)CC1` gave proCasp3 act -5, proCasp7 act -1, PHOSPHO1 block -8, IDE act -15, UBC13 inh 5, IDE cell inh 18*, IDE cell inh cf 10 and HEK293 tox 19.
COC(=O)C(C(=O)OC)c1ccccc1[N+](=O)[O-] was read as proCasp3 act 8, proCasp7 act 4, PHOSPHO1 block 6, IDE act 0, UBC13 inh 5 and IDE cell inh 4.
COCCNC(=O)c1cccc(OC2CCN(C(C)COc3ccccc3)CC2)c1 (stereo unspecified) was read as proCasp3 act -7, proCasp7 act 13, PHOSPHO1 block 18, IDE act 1, UBC13 inh 10 and IDE cell inh 0.
`Cc1c(C(=O)N2CCN(C/C=C/c3ccccc3)CC2)oc2c(F)cccc12` gave proCasp3 act -1, proCasp7 act -5, IDE act 4, UBC13 inh 7 and IDE cell inh 7.
Screening Cc1ccc(NC(=O)CSc2nnc(-c3cccc(Cl)c3)n2Cc2ccco2)c(C)c1 returned IDE FP artifact >55.
`COC1=CC(=Cc2c(N)n3nc(CC(=O)N4CCCCC4)sc3nc2=O)C=C(OC)C1=O` gave proCasp3 act -5, proCasp7 act 6, PHOSPHO1 block -28, IDE act -79, UBC13 inh -121, IDE cell inh 41*, IDE cell inh cf 26* and HEK293 tox 5.
Screening COc1cc(/C=C2/SC(=S)N(CC(=O)O)C2=O)ccc1OC(=O)c1ccco1 returned proCasp3 act -13, proCasp7 act -24, PHOSPHO1 block 4, IDE act -19, UBC13 inh -13, IDE cell inh 26*, IDE cell inh cf 90* and HEK293 tox 9.
For c1ccc(CN2CCN(c3ncnc4c3[nH]c3ccccc34)CC2)cc1 the results were proCasp3 act -4, proCasp7 act -2, PHOSPHO1 block -16, IDE act -2, UBC13 inh 3, IDE cell inh 33*, IDE cell inh cf 18* and HEK293 tox 58*.
For COc1ccc(-c2noc(CSc3nnc(-c4ccccc4)n3C)n2)cc1 the results were proCasp3 act -3, proCasp7 act 8, PHOSPHO1 block 3, IDE act -18, UBC13 inh -8, IDE cell inh 17*, IDE cell inh cf 9 and HEK293 tox 16.
Screening COc1ccccc1-[n+]1c(C)cc(/C=C2\Sc3ccccc3N2C)cc1C returned proCasp3 act -17, proCasp7 act -37, PHOSPHO1 block -100, IDE act -70, UBC13 inh -58, IDE cell inh 52*, IDE cell inh cf 104* and HEK293 tox 113*.
Screening O=C(c1cccc(S(=O)(=O)N2CCOCC2)c1)N(Cc1nnc(-c2ccccc2Cl)o1)C1CC1 returned proCasp3 act -11, proCasp7 act 0, IDE act 5, UBC13 inh -5 and IDE cell inh 3.
For O=C(Cc1cccc(C(F)(F)F)c1)NCc1cccnc1 the results were proCasp3 act 7, proCasp7 act 6, PHOSPHO1 block 38, IDE act 2, UBC13 inh 3 and IDE cell inh 4.
O=C(NC(Cc1cccc(F)c1)C(=O)O)C1CCCCC1 (stereo unspecified) was read as proCasp3 act -6, proCasp7 act 4, IDE act 3, UBC13 inh 6 and IDE cell inh 1.
`Cc1cc(OCC(=O)Nc2ccc(Br)cc2)cc2c1C(=O)CC(C)(C)O2` gave proCasp3 act -5, proCasp7 act -1, PHOSPHO1 block -6, UBC13 inh -2, IDE cell inh 17*, IDE cell inh cf 0 and HEK293 tox 22.
Screening O=C(COC(=O)c1cc(F)cc(F)c1)NCCCc1ccccc1 returned proCasp3 act 0, proCasp7 act -8, PHOSPHO1 block 24, IDE act 0, UBC13 inh 8 and IDE cell inh 4.
For CCCC[n+]1c2ccccc2cc2ccccc21 the results were proCasp3 act -9, proCasp7 act -9, PHOSPHO1 block -64, IDE act -10, UBC13 inh -3, IDE cell inh 16*, IDE cell inh cf 6 and HEK293 tox 40*.
`O=c1c2ccccc2sn1-c1cc(S(=O)(=O)N2CCOCC2)ccc1N1CCOCC1` gave proCasp3 act -16, proCasp7 act -25, PHOSPHO1 block -36, IDE act -32, UBC13 inh 10, IDE cell inh 59*, IDE cell inh cf 59*, HEK293 tox 17 and IDE FP artifact >55.
For Cc1cc(C)cc(CC2CC(=O)N(c3ccc([N+](=O)[O-])cc3)C2=O)c1 (stereo unspecified) the results were proCasp3 act 8, proCasp7 act 0, PHOSPHO1 block 30, IDE act 10, UBC13 inh 7 and IDE cell inh -4.
Screening Cc1c(-c2cccc(Cl)c2)nc2ccccc2c1C(=O)OCC(=O)Nc1ccc2c(c1)OCO2 returned proCasp3 act 0, proCasp7 act 6, PHOSPHO1 block -3, IDE act -4, UBC13 inh -14, IDE cell inh 17*, IDE cell inh cf 0 and HEK293 tox 23*.
